Measured values: ChEMBL document CHEMBL1124373, “Specific inhibition of benzodiazepine receptor binding by some N-(indol-3-ylglyoxylyl)amino acid derivatives: stereoselective interactions” (J Med Chem, 1989)

Experiments:
[1] = target: T1, GABA-A receptor; anion channel (Bos taurus) (UniProt P10063+P08220+P20237+P08219+P10064+P22300); experiment: Percentage inhibition of [3H]flunitrazepam binding to benzodiazepine receptor from bovine cerebral cortex at a concentration of 250 uM; type: tissue-based
[2] = target: GABA-A receptor; anion channel; experiment: Inhibitory concentration against [3H]flunitrazepam binding to benzodiazepine receptor from bovine cerebral cortex; type: tissue-based
Outline: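 Membranes from bovine cerebral cortex were homogenized in 0.32 M sucrose with protease inhibitors, osmotically shocked, and suspended in 50 mM Tris-HCl pH 7.4. Membrane (0.5 mg protein) was incubated with 0.9 nM [3H]flunitrazepam at 0 °C for 90 min, then filtered and counted. Nonspecific binding was defined with 10 µM diazepam. IC50 came from log-probit analysis of six to eight concentrations in triplicate; values are means ± SEM of four determinations.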

[3] = target: T1, GABA-A receptor; anion channel (Bos taurus); experiment: Relative binding to GABA-A benzodiazepine receptor in the presence and absence of GABA (GABA shift); type: protein-complex assay
Outline: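 Exhaustively washed bovine cortical membranes were used. Binding inhibition used 0.9 nM [3H]flunitrazepam at 0 °C for 90 min in 50 mM Tris-HCl pH 7.4. IC50 was determined by log-probit analysis without and with 10 µM GABA. Ratio = IC50 without GABA / IC50 with GABA.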

[4] = tested on: Mus musculus; experiment: Antagonism of Diazepam anticonvulsant effect in mice treated with 60 mg/kg PTZ; type: functional
[5] = tested on: Mus musculus; experiment: Dose required to induce convulsions in mice treated with subcutaneous PTZ (40 mg/kg); type: functional; conditions: sc
Outline: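 Groups of 10 mice received graded ip doses (0.1 mL) suspended in 1% carboxymethylcellulose, or vehicle alone. A subconvulsant PTZ dose of 40 mg/kg followed 30 min later. ED50 is the dose inducing convulsions in 50% of mice.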

## CCOC(=O)[C@H](Cc1ccccc1)NC(=O)C(=O)c1c[nH]c2ccc(OC)cc12
[1]
  inhibition: 77%

## COc1ccc2[nH]cc(C(=O)C(=O)N[C@H](Cc3ccccc3)C(=O)O)c2c1
[1]
  inhibition: 18%

## CCOC(=O)[C@H](C)NC(=O)C(=O)c1c[nH]c2ccc(OC)cc12
[2]
  IC50: 0.9 µM

## COc1ccc2[nH]cc(C(=O)C(=O)N[C@H](C)C(=O)O)c2c1
[2]
  IC50: 170 µM

## COc1ccc2[nH]cc(C(=O)C(=O)N[C@@H](Cc3ccccc3)C(=O)O)c2c1
[1]
  inhibition: 50%

## O=C(N[C@@H](Cc1ccccc1)C(=O)O)C(=O)c1c[nH]c2ccc(Br)cc12
[2]
  IC50: 60 µM

## CCOC(=O)[C@H](C)NC(=O)C(=O)c1c[nH]c2ccc([N+](=O)[O-])cc12
[3]
  Ratio: 0.67
[4]
  ED50: 100 mg/kg
[2]
  IC50: 0.07 µM
[5]
  ED50: 150 mg/kg

## CCOC(=O)[C@H](C)NC(=O)C(=O)c1c[nH]c2ccc(Cl)cc12
[3]
  Ratio: 0.9
[2]
  IC50: 0.15 µM

## CCOC(=O)[C@@H](Cc1ccccc1)NC(=O)C(=O)c1c[nH]c2ccccc12
[1]
  inhibition: 55%

## C[C@H](NC(=O)C(=O)c1c[nH]c2ccc([N+](=O)[O-])cc12)C(=O)O
[2]
  IC50: 3 µM

## C[C@@H](NC(=O)C(=O)c1c[nH]c2ccc([N+](=O)[O-])cc12)C(=O)O
[2]
  IC50: 19 µM

## C[C@H](NC(=O)C(=O)c1c[nH]c2ccc(Cl)cc12)C(=O)O
[2]
  IC50: 5.01 µM

## CCOC(=O)[C@@H](Cc1ccccc1)NC(=O)C(=O)c1c[nH]c2ccc([N+](=O)[O-])cc12
[2]
  IC50: 2.8 µM

## C[C@@H](NC(=O)C(=O)c1c[nH]c2ccc(Br)cc12)C(=O)O
[2]
  IC50: 80 µM

## CCOC(=O)[C@H](Cc1ccccc1)NC(=O)C(=O)c1c[nH]c2ccc(Cl)cc12
[2]
  IC50: 30 µM

## C[C@@H](NC(=O)C(=O)c1c[nH]c2ccccc12)C(=O)O
[1]
  inhibition: 32%
[2]
  IC50: 304 µM

## C[C@@H](NC(=O)C(=O)c1c[nH]c2ccc(Cl)cc12)C(=O)O
[2]
  IC50: 46 µM

## O=C(N[C@H](Cc1ccccc1)C(=O)O)C(=O)c1c[nH]c2ccc(Br)cc12
[1]
  inhibition: 51%
[2]
  IC50: 245 µM

## CCOC(=O)[C@H](C)NC(=O)C(=O)c1c[nH]c2ccccc12
[2]
  IC50: 7.5 µM

## CCOC(=O)[C@H](Cc1ccccc1)NC(=O)C(=O)c1c[nH]c2ccccc12
[1]
  inhibition: 69%

## CC(NC(=O)C(=O)c1c[nH]c2ccc(Br)cc12)C(=O)O (configuration not stated)
[2]
  IC50: 40 µM

## COc1ccc2[nH]cc(C(=O)C(=O)N[C@@H](C)C(=O)O)c2c1
[2]
  IC50: 22 µM

## CCOC(=O)[C@H](Cc1ccccc1)NC(=O)C(=O)c1c[nH]c2ccc(Br)cc12
[2]
  IC50: 55 µM

## CCOC(=O)[C@H](Cc1ccccc1)NC(=O)C(=O)c1c[nH]c2ccc([N+](=O)[O-])cc12
[2]
  IC50: 0.1 µM

## O=C(N[C@@H](Cc1ccccc1)C(=O)O)C(=O)c1c[nH]c2ccccc12
[1]
  inhibition: 47%

## O=C(N[C@H](Cc1ccccc1)C(=O)O)C(=O)c1c[nH]c2ccc([N+](=O)[O-])cc12
[2]
  IC50: 21 µM

## O=C(NC(Cc1ccccc1)C(=O)O)C(=O)c1c[nH]c2ccc(Br)cc12 (configuration not stated)
[2]
  IC50: 158 µM

## CCOC(=O)[C@@H](C)NC(=O)C(=O)c1c[nH]c2ccc(Br)cc12
[3]
  Ratio: 0.85
[2]
  IC50: 52 µM

## C[C@H](NC(=O)C(=O)c1c[nH]c2ccccc12)C(=O)O
[2]
  IC50: 48 µM

## O=C(N[C@@H](Cc1ccccc1)C(=O)O)C(=O)c1c[nH]c2ccc([N+](=O)[O-])cc12
[2]
  IC50: 4 µM

## CCOC(=O)[C@@H](Cc1ccccc1)NC(=O)C(=O)c1c[nH]c2ccc(Cl)cc12
[2]
  IC50: 45 µM

## CCOC(=O)[C@@H](C)NC(=O)C(=O)c1c[nH]c2ccc([N+](=O)[O-])cc12
[3]
  Ratio: 0.79
[2]
  IC50: 3 µM

## CCOC(=O)[C@@H](C)NC(=O)C(=O)c1c[nH]c2ccc(Cl)cc12
[3]
  Ratio: 0.92
[2]
  IC50: 25 µM

## CCOC(=O)[C@@H](C)NC(=O)C(=O)c1c[nH]c2ccccc12
[2]
  IC50: 17 µM

## CCOC(=O)[C@@H](C)NC(=O)C(=O)c1c[nH]c2ccc(OC)cc12
[2]
  IC50: 110 µM

## CCOC(=O)C(C)NC(=O)C(=O)c1c[nH]c2ccccc12 (configuration not stated)
[2]
  IC50: 13 µM

## C[C@H](NC(=O)C(=O)c1c[nH]c2ccc(Br)cc12)C(=O)O
[2]
  IC50: 7.1 µM

## CC(NC(=O)C(=O)c1c[nH]c2ccccc12)C(=O)O (configuration not stated)
[2]
  IC50: 105 µM

## CCOC(=O)[C@@H](Cc1ccccc1)NC(=O)C(=O)c1c[nH]c2ccc(OC)cc12
[1]
  inhibition: 30%

## O=C(N[C@H](Cc1ccccc1)C(=O)O)C(=O)c1c[nH]c2ccccc12
[1]
  inhibition: 32%

## O=C(N[C@@H](Cc1ccccc1)C(=O)O)C(=O)c1c[nH]c2ccc(Cl)cc12
[2]
  IC50: 12 µM

## O=C(N[C@H](Cc1ccccc1)C(=O)O)C(=O)c1c[nH]c2ccc(Cl)cc12
[2]
  IC50: 48 µM

## CCOC(=O)[C@H](C)NC(=O)C(=O)c1c[nH]c2ccc(Br)cc12
[3]
  Ratio: 0.78
[4]
  ED50: 50 mg/kg
[2]
  IC50: 0.18 µM
[5]
  ED50: 40 mg/kg

## CCOC(=O)C(Cc1ccccc1)NC(=O)C(=O)c1c[nH]c2ccc(Br)cc12 (configuration not stated)
[2]
  IC50: 180 µM

## CCOC(=O)[C@@H](Cc1ccccc1)NC(=O)C(=O)c1c[nH]c2ccc(Br)cc12
[2]
  IC50: 220 µM
